In one test the test system is cancer cell lines. The experiment in a line: Anti-proliferation, comparison of BMX-IN-1 with QL-X-138. In kind it is cell-based. The conditions noted are these: Supplemental Table 3.
In a further test the test system is RV-1. The experiment in a line: Anti-proliferation assay. In kind it is cell-based. A digest of the protocol:
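RV-1 cells grown in DMEM with 10% FBS and 1% penicillin-streptomycin, seeded at 2500–3000/well for 12 h, then exposed to test compound at various concentrations for 72 h. Viability read by CellTiter-Glo luminescence and normalized to DMSO controls. Values are the mean of three independent measurements, with standard error <20%, and GI50 was derived by curve fitting.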

Another test concerns DU-145. The test is described as follows: Anti-proliferation assay. In kind it is cell-based.
The next test deals with HCT-116. The experiment in a line: Anti-proliferation assay. In kind it is cell-based.
Another test deals with HeLa. The experiment in a line: Anti-proliferation assay. In kind it is cell-based.
A further test has as its system K562. The test is described as follows: Anti-proliferation assay. In kind it is cell-based.
Another test relates to TMD8. The test is described as follows: Anti-proliferation assay. In kind it is cell-based.
For the next test, the system named is U2932. The experiment in a line: Anti-proliferation assay. In kind it is cell-based.
The test system of the next test is Ramos. The experiment in a line: Anti-proliferation assay. In kind it is cell-based. The conditions noted are these: B-lymphoma, 72 hours.
Another test relates to OCI-AML3. The test is described as follows: Anti-proliferation assay. In kind it is cell-based, human.
In another test the test system is SKM-1. The experiment in a line: Anti-proliferation assay. The conditions noted are these: SKM-1, AML; 72 hours. In kind it is cell-based, human.
The test system of a further test is NOMO-1. The test is described as follows: Anti-proliferation assay. In kind it is cell-based, human.
The next test deals with NB4. The experiment in a line: Anti-proliferation assay. In kind it is cell-based, human. The conditions noted are these: NB4, AML; 72 hours.
The test system of another test is HEL. The experiment in a line: Anti-proliferation assay. In kind it is cell-based.
For a further test, the system named is U937. The test is described as follows: Anti-proliferation assay. In kind it is cell-based. The conditions noted are these: U937, AML; 72 hours.
In another test the test system is NALM6. The experiment in a line: Anti-proliferation assay. In kind it is cell-based, human. The conditions noted are these: NALM6, ALL; 72 hours.
For a further test, the system named is MEC-1. The experiment in a line: Anti-proliferation assay. The conditions noted are these: MEC-1, CLL; 72 hours. In kind it is cell-based.
The test system of another test is MEC-2. The test is described as follows: Anti-proliferation assay. The conditions noted are these: MEC-2, CLL; 72 hours. In kind it is cell-based.
Another test deals with Hs 505.T. The test is described as follows: Anti-proliferation assay. In kind it is cell-based. The conditions noted are these: CLL, 72 hours.
Another test relates to REC-1. The test is described as follows: Anti-proliferation assay. In kind it is cell-based. The conditions noted are these: REC-1, MCL; 72 hours.
In another test the test system is Ramos cells. The test is described as follows: Signaling pathway effect examination. In kind it is cell-based. A digest of the protocol:
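Ramos cells in RPMI with 10% FBS were treated with serially diluted test compound for 4 h. Cells were then harvested and lysed, and phosphorylation in the lysates was assessed by western blotting.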

A further test has as its system mTOR. The conditions noted are these: read-out: IC50, mTOR; biochemical; cited from earlier work.
In a further test the target is MNK1 (Homo sapiens, UniProt Q9BUB5). The conditions noted are these: cited from earlier work.
Sequence of MNK1 (Q9BUB5 1-424 isoform Q9BUB5-2): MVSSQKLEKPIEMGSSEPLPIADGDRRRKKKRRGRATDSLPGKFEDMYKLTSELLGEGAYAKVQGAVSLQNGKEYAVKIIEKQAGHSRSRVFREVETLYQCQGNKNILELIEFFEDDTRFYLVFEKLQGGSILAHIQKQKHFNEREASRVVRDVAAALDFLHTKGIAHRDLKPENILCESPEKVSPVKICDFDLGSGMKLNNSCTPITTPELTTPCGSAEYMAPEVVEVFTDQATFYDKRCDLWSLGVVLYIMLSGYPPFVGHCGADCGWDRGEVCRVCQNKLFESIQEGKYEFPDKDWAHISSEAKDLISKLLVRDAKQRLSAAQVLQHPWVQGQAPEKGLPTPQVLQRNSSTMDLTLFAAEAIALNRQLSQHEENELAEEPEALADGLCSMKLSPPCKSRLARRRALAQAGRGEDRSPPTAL
A further test addresses BTK (Homo sapiens, UniProt Q06187). The conditions noted are these: cited from earlier work.

Here are results for 4 molecules from PMC4987129 (Leukemia, 2015).

The term GI50 denotes the concentration that inhibits growth by half. High values mean lower sensitivity of the cells, low ones greater sensitivity of the cells. What is called IC50 is the concentration that gives 50% inhibition.

Sequence of BTK (Q06187 whole entry): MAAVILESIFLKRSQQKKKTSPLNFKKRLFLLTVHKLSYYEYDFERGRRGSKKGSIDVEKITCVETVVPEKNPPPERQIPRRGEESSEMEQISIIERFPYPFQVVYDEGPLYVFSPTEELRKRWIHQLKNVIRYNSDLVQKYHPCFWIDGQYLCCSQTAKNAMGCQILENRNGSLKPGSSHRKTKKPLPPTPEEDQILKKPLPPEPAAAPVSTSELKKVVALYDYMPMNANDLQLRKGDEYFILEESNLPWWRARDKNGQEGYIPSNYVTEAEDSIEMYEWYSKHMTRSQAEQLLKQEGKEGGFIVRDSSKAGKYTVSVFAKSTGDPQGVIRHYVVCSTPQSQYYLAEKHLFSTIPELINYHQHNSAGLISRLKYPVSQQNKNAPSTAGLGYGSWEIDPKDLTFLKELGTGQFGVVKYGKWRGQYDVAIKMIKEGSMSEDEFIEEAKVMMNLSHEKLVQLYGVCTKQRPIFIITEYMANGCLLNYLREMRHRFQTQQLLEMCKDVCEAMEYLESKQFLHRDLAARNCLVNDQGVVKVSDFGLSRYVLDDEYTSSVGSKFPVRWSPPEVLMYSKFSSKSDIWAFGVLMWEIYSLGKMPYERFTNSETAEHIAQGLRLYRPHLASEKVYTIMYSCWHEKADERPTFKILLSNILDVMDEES

As to `C=CC(=O)Nc1cc(-n2c(=O)ccc3cnc4ccc(-c5ccc(NS(C)(=O)=O)cc5)cc4c32)ccc1C` [BMX-IN-1], the “anti-proliferation activity in comparison to QL-X-138” value in the test on cancer cell lines is “weaker anti-proliferation activity”.

For the molecule `CC(=O)C1=C(O)C=C2Oc3c(C(N)=O)c(O)cc(O)c3[C@]2(C)C1=O` [Cercosporamide], the GI50 with RV-1 (RV-1, Prostate, 72 hours) is greater than 10 µM; with DU-145 (DU-145, Prostate, 72 hours), greater than 10 µM; in the test with HCT-116 (HCT-116, Colon, 72 hours) it was greater than 10 µM; with HeLa (Cervical, 72 hours), greater than 10 µM; in the test with K562 (K562, CML, 72 hours), greater than 10 µM; in the test with TMD8 (TMD8, DLBCL, 72 hours) it was greater than 10000 nM. For the same molecule, the GI50 in the test on U2932 (U2932, DLBCL, 72 hours) was greater than 10 µM; in the test with Ramos it was greater than 10 µM; with OCI-AML3 (OCI-AML3, AML, 72 hours), greater than 10 µM; with SKM-1, greater than 10 µM; in the test on NOMO-1 (NOMO-1, AML, 72 hours), greater than 10 µM; with NB4 it was greater than 10 µM. In addition, the GI50 in the test on HEL (AML, 72 hours) is greater than 10 µM; in the test on U937 it was 3.9 µM; in the test with NALM6, greater than 10 µM; with MEC-1 it was greater than 10 µM; in the test on MEC-2 it was greater than 10 µM; with Hs 505.T, greater than 10 µM. The GI50 with REC-1 was greater than 10 µM. In addition, in the test with Ramos cells (4 hours), the “effect on MNK phosphorylation” value was “did not affect”. Besides, in the test on Ramos cells (at a concentration of 1 μM), the “effect on phosphorylation of eIF4E S209” value was “suppressed”.

Consider `C=CC(=O)N1CCC[C@@H](n2nc(-c3ccc(Oc4ccccc4)cc3)c3c(N)ncnc32)C1` [PCI-32765], for which the GI50 in the test with RV-1 (RV-1, 72 h) was greater than 10 µM; in the test with DU-145 (Homo sapiens, DU-145, 72 h), greater than 10 µM; in the test on HCT-116 (Homo sapiens, HCT-116, 72 h) it was greater than 10 µM; with HeLa (Homo sapiens, 72 h), greater than 10 µM; in the test on K562 (Homo sapiens, K562, 72 h), greater than 10 µM; with TMD8 (Homo sapiens, TMD8, 72 h) it was 2 nM. Moreover, the 50% growth inhibitory concentration (GI50) was greater than 10 µM in the test with U2932 (Homo sapiens, U2932, 72 h); greater than 10 µM in the test on OCI-AML3 (Homo sapiens, OCI-AML-3, 72 h); greater than 10 µM in the test on NOMO-1 (Homo sapiens, NOMO-1, 72 h); 4 µM in the test with HEL (Homo sapiens, 72 h). Besides, in the test with Ramos cells (4 hours), the “effect on MNK phosphorylation” value is “did not affect”. In addition, in the test with Ramos cells (4 hours), the “effect on phosphorylation of PLCγ2 Y1217” value is recorded as “strongly blocked”.

Regarding `Nc1ccc(-c2ccc3ncc4ccc(=O)n(-c5cccc(C(F)(F)F)c5)c4c3c2)cn1` [Torin2, 9-(6-aminopyridin-3-yl)-1-(3-(trifluoromethyl)phenyl)benzo[h][1,6]naphthyridin-2(1H)-one], in the test on mTOR, the IC50 is 0.25 nM. Moreover, on MNK1, the “activity against MNK1” value is recorded as “no apparent activity”. For the same molecule, the “activity against BTK” value at BTK is “no apparent activity”.
